# Fh CTSL1 inh: cathepsin L1 inhibition, PFM18AAP counter-screen | inhibition, % at 5.96 µM | recombinant F. hepatica cathepsin L1, Z-Leu-Arg-MCA fluorescence | hit rate 0.49% among 300,000 | AID 1906;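 active = inhibition above the mean of all tested compounds plus 3 SD, set per screening campaign, cut at about 17% in these data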;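 note: 0% = plate median of test compound wells and 100% = 1 µM Z-Phe-Ala-diazomethylketone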
# UCH37 inh: inhibitors of human deubiquitinating enzyme UCH37 | Q9Y5K5 | purified proteasome/UCH37, Ub-AMC cleavage fluorescence | inhibition, % (concentration not given with the values) | hit rate 0.33% among 330,000 | AID 588478;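 active = mean inhibition over replicate wells above about 20%, limit read from the data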;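 note: 0% = compound-free wells with enzyme and 100% = wells lacking proteasome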
#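 Signal – fluorescence, ex 355 nm, em 460 nm · System – Proteasome-bound UCH37 · Input – 0.15 nM proteasome as dispensed · Timing – 30 min preincubation with enzyme, 25 min cleavage at room temperature · Read-out basis – percent inhibition of cleavage signal versus uninhibited and no-proteasome wells · Medium – Tris-HCl pH 7.4 with ATP-MgCl2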
# PKA-R2B activ: activators of human PKA-R2B complex | AID 504700 | P22694+P31323 | hit rate 0.079% among 340,000 | activation, % at 11.4 µM | PKA-R2B holoenzyme dissociation, Cy5-IP20 fluorescence polarization; R2B truncated from residue 108, S112A mutant; 0% DMSO only, 100% 113 µM cGMP;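 active = activation above a cutoff set at the mean over all compounds plus 3 SD, cut at about 18% in these data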;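 note: higher means more holoenzyme dissociation and a rise in polarization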
# Target sequence (P31323 whole entry, looked up, other chains not shown, the tested form may be a part): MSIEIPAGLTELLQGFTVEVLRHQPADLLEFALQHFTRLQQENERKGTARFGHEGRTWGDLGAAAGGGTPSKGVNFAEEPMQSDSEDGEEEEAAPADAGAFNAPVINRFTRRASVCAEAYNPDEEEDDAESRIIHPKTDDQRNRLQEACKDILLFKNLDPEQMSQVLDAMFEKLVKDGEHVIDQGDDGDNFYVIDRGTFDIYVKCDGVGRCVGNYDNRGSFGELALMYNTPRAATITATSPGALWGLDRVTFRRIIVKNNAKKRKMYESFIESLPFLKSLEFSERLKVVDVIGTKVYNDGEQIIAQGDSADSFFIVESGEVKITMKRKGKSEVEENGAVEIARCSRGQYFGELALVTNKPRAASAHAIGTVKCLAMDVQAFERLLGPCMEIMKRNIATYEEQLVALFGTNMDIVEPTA
# PKA-R1A activ: activators of PKA-R1A complex | P00514+P68181 | PKA-R1A dissociation, Cy5-IP20 fluorescence polarization; scaled: DMSO 0%, 113 µM cGMP 100% | activation, % at 11.4 µM | hit rate 0.083% among 340,000 | AID 504707;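 active = percent activation above the mean of all tested compounds plus 3 SD, cut at about 19% in these data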;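 note: higher means more PKAc released from R1A so a rise in polarization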
# aDG glyco act: alpha-DG glycosylation activation. Pro5-aDG cells, alpha-DG glycosylation AlphaScreen (IIH6); 0% Pro5, 100% B10-LARGE cell signal. activation, % at 10 µM. hit rate 0.22% among 360,000. AID 624168;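 active = activation of at least 8% versus controls, or a plate z-score of at least 8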;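 note: Pro5 are CHO cells carrying HIG-tagged alpha-DG that lacks glycosylation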
# * = called active by the depositor; · = not tested or not shown. Sampled rows, rich in hits. Any-hit rate of the full collection: about 0.94%.
SMILES,Fh CTSL1 inh,UCH37 inh,PKA-R2B activ,PKA-R1A activ,aDG glyco act
CC(=NN=c1sc2ccccc2n1C)c1ccccn1,·,6.6,·,·,·
Cc1nn(C)c(C)c1NC(=O)Nc1cccc(C(F)(F)F)c1,0.9,-0.6,-8.3,0.2,0.0
Cc1ccc(C2(c3noc(CN(C)CC4CCCCO4)n3)CCCC2)cc1 (centres undefined),-0.2,3.0,5.8,-0.2,0.0
COc1ccccc1-n1c(=O)[nH]c2c(C(N)=O)nc(CC(C)C)nc21,20.6*,-16.6,2.2,4.6,-0.1
CNC(=O)[C@H](C)[C@@H]1C[C@@]1(C)[C@@H](NC(=O)OCc1ccccc1)c1ccccc1,18.4*,1.1,-8.8,5.1,0.1
CC(=O)Nc1ccc(NC2=C/C(=N/S(=O)(=O)c3cccs3)c3ccccc3C2=O)cc1,102.2*,·,·,·,-0.2
CC(=O)Oc1ccc(/C=C2\N=C(C3CCCCC3)OC2=O)cc1,23.1*,6.2,-4.5,0.3,-0.1
O=C(Nc1cccc(-n2cnnn2)c1)c1cccs1,7.1,0.3,7.8,-5.5,0.2
COC(=O)c1nn(-c2ccccc2)c(Sc2ccc(Br)cc2)c1C=NO,·,0.2,·,·,·
CCC(=O)/C=C1/Sc2ccccc2N1CC,3.6,22.1*,1.4,3.0,0.2
CCc1ccc(S(=O)(=O)N=C2C=C(Sc3ncn[nH]3)C(=O)c3ccccc32)cc1,·,79.8*,·,·,·
O=c1c2cnn(-c3ccccc3)c2nnn1N=Cc1cccnc1,·,3.5,·,·,·
CCOC(=O)C1CCN(C(=O)COC(=O)c2ccc([N+](=O)[O-])o2)CC1,·,20.1*,2.3,-2.5,0.4
Cc1ccc(NC2=C/C(=N/S(=O)(=O)c3cccs3)c3ccccc3C2=O)cc1C,18.6*,·,10.4,-3.6,0.3
CCCCNC(=O)Oc1cc(CCl)on1,-4.8,·,·,·,·
CC(C)C[C@H](NC(=O)OC(C)(C)C)C(=O)N[C@@H](CO)[C@H](O)[C@@H]1C[C@@H]1C(=O)NC1CCCCC1,32.9*,6.3,-7.5,-1.2,0.3
COC(=O)CN(C#N)c1nc(NC(C)C)nc(OC)n1,80.5*,0.5,-5.2,-13.1,0.4
Cc1ccc2c(c1)N(CC(=O)N1CCCCC1c1cccnc1)C(=O)CO2 (centres undefined),18.2*,5.5,-8.4,7.9,-0.1
Cc1onc(-c2ccccc2Cl)c1C(=O)Nc1ccc(S(=O)(=O)Nc2nccs2)cc1,1.3,30.0*,-0.1,1.8,-0.2
Cc1ccc(CN2CCN(N=Cc3cc([N+](=O)[O-])ccc3Cl)CC2)cc1,·,4.2,·,·,·
CCCN(C(=O)Cc1nc(N)n[nH]1)C1(C(=O)Nc2ccccc2C)CCCCC1,0.7,24.6*,4.5,-8.0,0.0
O=C(NCSc1ccncn1)c1ccccc1,11.3,4.6,-3.0,2.2,-0.1
O=C(CSc1nc2ccccc2c(=O)n1-c1ccccc1)N1CCCc2ccccc21,36.0*,3.2,-1.4,-3.3,0.1
COc1ccc(COC(=O)NN=C(C)CC(=O)Nc2ccc(Cl)cn2)cc1,·,1.0,·,·,·
COc1cc(N=Nc2ccc(Br)cc2)cc(C=O)c1O,·,·,9.9,7.5,0.1
SMILES,Fh CTSL1 inh,UCH37 inh,PKA-R2B activ,PKA-R1A activ,aDG glyco act
O=C1Nc2ccccc2C(O)(C(=O)NCc2ccco2)N1c1ccc(Cl)c(Cl)c1 (centres undefined),66.2*,2.6,-1.7,-14.3,0.0
CCOc1ccc(N(C)c2ccc(/C=C3/SC(=S)NC3=O)cc2)cc1,2.5,·,2.9,-0.9,-0.1
CCOC(=O)C1CCN(Cc2ccc3ccccc3c2)CC1,·,0.5,-5.5,-12.5,0.2
CC(=NNC(=O)c1nnn(-c2nonc2N)c1CN1CCC(C)CC1)c1cccc(Br)c1,·,7.1,·,·,·
O=CN1CCCN(Cc2nc(-c3cccc(Cl)c3)no2)CC1,-5.8,30.2*,-14.5,5.6,-0.2
CC(=O)Oc1oc(-c2ccccc2)nc1C=Nc1ccc(N(C)C)cc1,18.2*,5.3,-1.9,10.6,0.0
Cc1ccsc1C=NNC(=O)CO,·,2.5,·,·,·
COc1ccc(NC(=O)COC(=O)C(CC(C)C)N2C(=O)C3CC=CCC3C2=O)cc1Cl (centres undefined),52.4*,-26.1,0.7,-3.4,-0.1
Cc1ccc(C(=O)ON=C2CCCc3ccccc32)cc1,·,2.9,·,·,·
CN(C(=O)CCc1nc(-c2ccccc2F)no1)c1ccccc1,36.8*,1.6,-17.1,-4.0,0.3
COC(=O)C1CC(=NNS(=O)(=O)c2ccc(C)cc2)c2sccc2C1 (centres undefined),·,7.1,·,·,·
O=C(NN=Cc1ccccc1C(F)(F)F)c1ccc2nc[nH]c2c1,·,2.8,·,·,·
O=C(NN=C/C=C/c1ccccc1)c1cccnc1,·,9.3,·,·,·
O=C1CC(NCCC2=CCCCC2)C(=O)N1c1cccc(Cl)c1Cl (centres undefined),17.7*,·,·,·,·
Cc1cccc(NC(=O)CSc2nc3ccccc3c3nc(CCc4c(C)n[nH]c4C)nn23)c1,-2.2,-0.6,1.4,-1.3,-0.4
CCCCOc1ccc(CCC(=O)NN=Cc2ccco2)cc1,·,4.2,·,·,·
O=C(COC(=O)C1CCN(c2ccc(C(F)(F)F)cn2)CC1)c1ccc(F)cc1,17.9*,0.1,-3.7,3.5,0.0
O=C(Cc1ccc([N+](=O)[O-])cc1)N/N=C/c1ccc([N+](=O)[O-])o1,-1.0,·,-6.9,-4.3,10.2*
COc1ccc(C)cc1Nc1n[n+](C)c(-c2ccc(O)cc2O)s1,0.5,22.5*,-4.2,-3.2,-0.2
O=C(NCSc1ccnc(SCNC(=O)c2ccccc2)n1)c1ccccc1,19.1*,2.0,-8.0,-4.8,-0.1
O=C(CSc1nnc(C2CCCCC2)o1)N1CCCCC1,22.7*,4.7,-3.1,3.4,0.0
Cc1ccc(NC(=O)CSc2nc3ccccc3c(=O)n2CCCN2CCCCC2)cc1C,-0.7,4.0,0.1,-6.6,8.3*
CCCCNC(=O)Oc1c(Br)cc2sc(=O)oc2c1Br,22.8*,·,·,·,·
Oc1oc(-c2ccccc2)nc1C=Nc1ccccc1,3.5,4.1,-1.9,-12.9,-0.1
COC1=CC(=O)C(O)=C(CCCCCCCC=CCCCCCCCC2=C(O)C(=O)C=C(OC)C2=O)C1=O,·,14.4,·,·,·
O=C(CC(c1ccc(F)cc1)c1ccco1)N1CCCC1 (centres undefined),35.7*,3.4,-5.3,-5.0,-0.2
CCC(C)c1ccccc1OCCOCCN1CCCC1 (centres undefined),-4.0,-0.7,-3.3,-2.7,0.2
Nc1nnc(CC(=O)NN=Cc2ccc(-c3ccccc3)o2)s1,·,-1.7,·,·,·
O=C1c2ccccc2C(=O)c2c1ccc1c(=O)n(C3CCCCC3)[nH]c21,2.5,7.2,-2.6,4.6,1.9
